Data as given in article PMC8808266 (Photochemistry and photobiology, 2021).

What was measured:
Format in all cases: cell-based, human
A549 cells [1] = assay: Colocalization / co-incubation with Cy3-cRGDfK; settings: co-incubation with 1 μM Cy3-cRGDfK, 1 μM probe, 30 min
Outline: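 Live A549 cells at 70% confluency in chambered slides were co-incubated 30 min at 37 °C with 1 μM Cy3-cRGDfK plus 1 μM test compound in medium. They were then PBS-washed ×3, Hoechst-stained (3 μM, 10 min, RT) and imaged by epifluorescence (TxRed and Cy5.5 filters). After 10-pixel rolling-ball background subtraction, Pearson's correlation coefficient was computed and reported as average ± SEM.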

HT-1080 cells = assay: Fluorescence cell microscopy, probe uptake; settings: 1 μM probe, 30 min, 37 °C, compared to control probes
Outline: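 HT-1080 cells were kept in EMEM with 10% FBS, 0.1 mM NEAA, 1.5 g/L bicarbonate, 1 mM pyruvate and 1% pen/strep (37 °C, 5% CO2), then grown to 70% confluency. They were exposed to 1 μM probe in medium for 30 min at 37 °C, washed ×3 with PBS, fixed in cold 4% PFA, Hoechst-stained and imaged (Cy5.5 filter). Intensity: rolling-ball background subtraction, auto-threshold, average ± SEM.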

OVCAR-4 cells = assay: Fluorescence cell microscopy, probe uptake; settings: 1 μM probe, 30 min, 37 °C, compared to control probes
Outline: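 OVCAR-4 cells were maintained in RPMI-1640 with 10% FBS, 1% L-glutamine and 0.1 mM NEAA (37 °C, 5% CO2), grown to 70% confluency in chambered slides, then given 1 μM probe in medium for 30 min at 37 °C. After 3 PBS washes, they were fixed in cold 4% PFA (20 min, RT), Hoechst-stained (3 μM, 10 min) and imaged by epifluorescence. Mean intensity: 200-pixel rolling-ball subtraction, auto-threshold, average ± SEM.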

A549 cells [2] = assay: Competitive blocking study of probe uptake; settings: repeated many times using fixed and living cells; excess cRGDfK or Cilengitide
Outline: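 A549 cells at 70% confluency on 8-well slides received 200 μM cRGDfK or 50 μM cilengitide 5 min before the test compound; the blocker stayed during a 30 min, 37 °C incubation with 1 μM test compound. Cells were then PBS-washed ×3, fixed in cold 4% PFA (20 min, RT), Hoechst-stained (3 μM) and imaged. Intensity came from 200-pixel rolling-ball background subtraction and auto-threshold, as average ± SEM.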

Substance: DRGDG (bicyclic or more) [SF8(DRGDG)2]
- cell uptake of probe in the presence of Cy3-cRGDfK (A549 cells [1]): did not reduce cell uptake
- probe uptake (mean fluorescence intensity of epifluorescence micrographs) (HT-1080 cells): Enhanced uptake
- probe uptake (mean fluorescence intensity of epifluorescence micrographs) (OVCAR-4 cells): Enhanced uptake
- cell uptake of probe in competition imaging experiments (A549 cells [2]): not reduced
